Screens as filed in PubChem.
mABHD4 FP: inhibitors of mouse ABHD4; AID 720543; Q8VD66; inhibition, % at 8.92 µM; actives 0.54% (n = 370,000); purified mABHD4, FP-Rh probe fluorescence polarization;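 active = inhibition exceeding the mean over every tested compound plus 3 SD, cut at about 30% in these data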;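 also: 0% = plate median of compound wells and 100% = S159A mutant with DMSO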
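system = mouse ABHD4 enzyme, wild type | medium = HEPES pH 7.0, NaCl, Pluronic buffer | also added = FP-Rh probe | incubation = Enzyme–compound pre-incubation 45 min, then probe 60 min, both 25 °C | technique = fluorescence polarization, excitation 525 nm, emission 598 nm, BODIPY TMR filters | controls = S159A mutant high control, sample median low control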
TCR CD3 inh: inhibitors of human TCR-CD3 interaction; TAMRA-labeled TCR probe fluorescence, biochemical; inhibition, % at 9.4 µM; actives 0.37% (n = 360,000); AID 651800; in the data active = inhibition above about 19%;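 also: recombinant mutant TCR 2C K166C tagged with TAMRA read by polarization; 0% = receptor in buffer alone and 100% = receptor with positive control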
PRMT1 inh: blocks human protein arginine methyltransferase 1; AID 652257; actives 1.3% (n = 370,000); inhibition, % at 2.79 µM; Q99873; recombinant PRMT1, activity-based probe fluorescence polarization;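 active = inhibition above about 21% made by adding two undisclosed values, limit read from the data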
Target sequence (Q99873 whole entry, looked up): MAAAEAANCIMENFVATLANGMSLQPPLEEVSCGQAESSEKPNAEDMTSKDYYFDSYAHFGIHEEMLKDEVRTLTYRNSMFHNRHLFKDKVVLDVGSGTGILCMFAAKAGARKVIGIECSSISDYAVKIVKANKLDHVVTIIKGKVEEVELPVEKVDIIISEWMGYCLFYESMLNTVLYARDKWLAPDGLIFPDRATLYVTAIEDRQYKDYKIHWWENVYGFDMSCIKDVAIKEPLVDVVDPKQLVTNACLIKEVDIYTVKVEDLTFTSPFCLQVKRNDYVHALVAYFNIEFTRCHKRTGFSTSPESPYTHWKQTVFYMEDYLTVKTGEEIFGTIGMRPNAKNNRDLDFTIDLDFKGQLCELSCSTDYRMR
SIAE inh: blocks human sialic acid acetylesterase. inhibition, % at 9.66 µM. actives 0.69% (n = 370,000). SIAE FP-Rh probe binding, fluorescence polarization;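 active = inhibition above a cutoff: mean of compounds within the control limits plus 3 SD of those, cut at about 17% in these data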;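 also: 0% = plate median of compound wells and 100% = probe without SIAE protein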
rCAG binder: molecules binding r(CAG) RNA repeats; actives 1.3% (n = 370,000); r(CAG) RNA repeat, TO-PRO-1 dye displacement fluorescence; AID 651821; inhibition, % at 3 µM;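 active = inhibition above the plate cutoff, the mean of all test compounds on that plate plus 3 SD, cut at about 35% in these data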;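 also: 0% = DMSO alone and 100% = 100 µM mitoxantrone as full dye displacement; higher means more dye released from RNA so lower well fluorescence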
mABHD4 conf: confirmation of mouse ABHD4 inhibitors | shares compounds with mABHD4 FP | purified mABHD4, FP-Rh probe fluorescence polarization | inhibition, % at 8.92 µM | actives 55% (n = 1,800) | AID 720658;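 active = mean inhibition across replicates above the hit cutoff set in the primary screen, cut at about 30% in these data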;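 also: 0% = wild-type ABHD4 with DMSO and 100% = catalytically dead S159A mutant with DMSO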
* hit, by the source's call; i = inactive; . = no result shown; ! = a repeat was not active. The list is not random: actives were taken first. Their share in the collection is about 3.3%.

SMILES | mABHD4 FP | TCR CD3 inh | PRMT1 inh | SIAE inh | rCAG binder | mABHD4 conf
CCN1C(=O)c2cccc3c(N)ccc(c23)C1=O | 33* | 12 | 172* | 9 | i | 58*
O=C(COc1ccccc1)N=C1SC2CS(=O)(=O)CC2N1c1ccc(F)cc1 (stereo unspecified) | 34* | 4 | 1 | 4 | 0 | 0
O=C(COc1ccccc1)Nc1nnc(S(=O)(=O)N2CCCC2)s1 | 2 | 10 | -4 | 0 | 21 | .
O=C1C(Cl)=C(NC(=O)c2ccccc2)C(=O)C(Cl)=C1NC(=O)c1ccccc1 | 64* | -8 | 96* | 3 | 10 | 71*
C[C@H]1[C@@H](OC(=O)Oc2ccc([N+](=O)[O-])cc2)CC[C@@]23CCCN2C(=O)CCC[C@@H]13 | 6 | . | 1 | 6 | . | .
Nc1[nH]c(C(=O)c2ccc(Br)cc2)c(-c2ccc(Br)cc2)c1C(=O)NCCc1c[nH]c2ccccc12 | 18 | 2 | -3 | 5 | 11 | .
COc1ccccc1[C@@H]1C(c2ccccc2)=NN(c2ccc(Br)cc2)[C@H]1C(=O)N1CCOC1=O | 49* | 1 | -3 | -6 | 12 | -2
Nc1cccc2[nH]c(=O)c3ccccc3c12 | 31* | 3 | 6 | 16 | 12 | 12
C[C@H]1CN([C@@H](C)CO)C(=O)CCCn2cc(nn2)CO[C@@H]1CN(C)C(=O)c1ccc2ccn(C)c2c1 | 5 | 8 | 2 | 6 | 1 | .
O=C(c1ccco1)[C@@H]1[C@@H]2C(=O)N(c3ccc(F)cc3)C(=O)[C@@H]2C2c3ccccc3C=CN21 (stereo partly specified) | 5 | -1 | 16 | 1 | 17 | .
CC(=O)N1N=C(c2cccc(O)c2)CC1c1cccs1 (stereo unspecified) | 36* | 6 | -2 | 2 | 2 | -4
CCOC(=O)Cc1csc(NC(=O)c2sc3nc4ccc(C)cc4cc3c2N)n1 | 36* | 2 | 0 | 4 | 21 | 14
NC(=NCCCCCCN=C(N)/N=C(\N)Nc1ccc(Cl)cc1)/N=C(\N)Nc1ccc(Cl)cc1 | 46*! | 3 | -8 | -8 | 22 | 40*
CCOc1ccc(/C=C2\CCC(C3CCCC3)C2=O)cc1 (stereo unspecified) | -16 | -9 | 9 | -7 | -2 | .
O=C(Nc1ccccc1F)Nc1cccc2ccc(O)cc12 | 31* | 1 | 6 | 11 | 19 | 43*
O=C(c1ccc(CS(=O)Cc2ccc(Cl)cc2)o1)N1CCN(C2CCCCC2)CC1 (stereo unspecified) | 1 | -9 | 2 | 4 | 3 | .
O=C(O)c1ccc(Nc2ccc(F)c(F)c2)c([N+](=O)[O-])c1 | 32* | -4 | 0 | -3 | 2 | 32*
Nc1[nH]c(C(=O)c2ccc(Br)cc2)c(-c2ccc(F)cc2)c1C(=O)NCCc1c[nH]c2ccccc12 | 33* | -1 | 5 | 6 | 6 | 26
COc1ccc(OC)c(C2C(C(=O)c3ccc(C)o3)=C(O)C(=O)N2c2cc(C)on2)c1 (stereo unspecified) | 11 | -7 | 1 | 1 | 7 | .
O=C(Oc1ccc([N+](=O)[O-])cc1)O[C@H]1CC[C@@]23CCCN2C(=O)CCC[C@H]3C1 | 3 | . | 2 | 5 | . | .
COC(=O)c1cc(S(=O)(=O)N2CCCN(C(C)=O)CC2)cn1C | -2 | . | -1 | -1 | 2 | .
CCN(CC)c1ccc(C(=O)NNC(=O)C2CSC3(C)CCC(=O)N23)cc1 (stereo unspecified) | 39* | 3 | -2 | 1 | -3 | -2
COc1ccccc1OCCCCN1CCN(c2ccccc2OC)CC1 | 12 | 0 | -2 | 2 | -11 | .
CCOC(=O)Cc1nc(N2CCN(Cc3cccc4c3OCO4)CC2)c2c(C)c(C(=O)OCC)sc2n1 | -4 | . | -4 | 3 | 5 | .
CCOc1ccc(C(=O)Nc2nc3ccccc3[nH]2)cc1OCC | 35* | -4 | 0 | -1 | 0 | 40*
SMILES | mABHD4 FP | TCR CD3 inh | PRMT1 inh | SIAE inh | rCAG binder | mABHD4 conf
Cc1cc2ccccn2c1C(=O)c1ccc(NN)c([N+](=O)[O-])c1 | 33* | -2 | 14 | 8 | 12 | 17
Cc1cccc(Nc2ccc(C(=O)O)cc2[N+](=O)[O-])c1C | 37* | -4 | 6 | -1 | 5 | 30*
O=C(O)c1ccc(NCCC2=CCCCC2)c([N+](=O)[O-])c1 | 41* | -3 | 1 | 1 | 18 | 45*
O=C(O)c1ccc(N=Nc2c(O)ccc3ncccc23)cc1 | 73* | -14 | 3 | 1 | 7 | 80*
CCOC(=O)C(=O)Nc1nc(-c2ccc3c(c2)CCN3C(=O)C2CC2)c(C)s1 | 39* | 6 | -2 | 0 | 8 | 19
COc1ccc(CCNc2ccc(C(=O)O)cc2[N+](=O)[O-])cc1OC | 45* | 7 | -2 | 5 | 2 | 43*
CNC[C@@H](Cc1ccccc1)NC[C@@H](CC1CCCCC1)NCCCc1ccccc1 | 38* | 8 | 1 | 5 | 16 | 46*
O=C(NCC1CCN(C(=O)C(=O)c2cc3ccccc3o2)CC1)c1cc(C(F)(F)F)cc(C(F)(F)F)c1 | -30 | -10 | 7 | -22 | 5 | .
CCCCN(c1ccccc1)S(=O)(=O)c1ccc2c(c1)CCN2C(=O)CCC(=O)O | -8 | -4 | 1 | 3 | 29 | .
COc1cccc(CNC(=O)CCCN2C(=O)COc3ccc(C)cc32)c1OC | 1 | . | 0 | -5 | 0 | .
NC(=O)Nn1c(CCC(=O)O)ccc1-c1ccc(Cl)cc1 | 3 | 5 | -5 | 3 | -1 | .
O=[N+]([O-])c1ccc(/C=N/Nc2nc(N3CCCCC3)nc(N3CCCCC3)n2)o1 | 54* | 4 | 2 | -1 | 16 | 55*
O=C(NNc1ccccn1)C(=O)NNS(=O)(=O)c1ccc(F)cc1 | 36* | 4 | -2 | 7 | 1 | 30*
Cc1ccc(S(=O)(=O)N2CCOCC2)cc1NC(=O)CSc1ccc(Cl)cc1 | 0 | -7 | -2 | -4 | -2 | .
Fc1ccc(Cn2ccc3ccc(-c4ccc5ccn(Cc6ccc(F)cc6)c5c4)cc32)cc1 | 5 | . | -2 | 2 | 10 | .
CN(C)CCNc1nc(-c2ccco2)c2c(c1C#N)CC(C)(C)OC2 | 2 | 4 | -2 | 6 | 4 | .
O=[N+]([O-])c1ccc(COc2cccc(CNc3ccc(F)cc3)c2)cc1 | -10 | -1 | 2 | 0 | 5 | .
CC(C)N1CCCCC(NC(=O)c2ccc(-c3ccccc3)cc2)C1=O (stereo unspecified) | -3 | . | 3 | -2 | 1 | .
Cc1ccc(S(=O)(=O)Nc2nc3ccc(N)cc3s2)cc1 | 49* | 0 | 7 | 5 | 11 | 26
CCOC(=O)[C@]12CCCC=C1N(Cc1ccc(OC)cc1)C(=O)[C@@H]2CC(=O)NCCC(C)C | -5 | . | -1 | 3 | 1 | .
